# In ChEMBL document CHEMBL1151419, “Antimicrobial effect of halocidin-derived peptide in a mouse model of Listeria infection” (Antimicrob Agents Chemother, 2007):
# Active and inactive are the calls of the source. The calls are words filed in the database; no cut-off is given here. Bridge positions count the residues as written; N and C are the ends. Peptide text beside a SMILES is read from it. I, II: the chains in the order shown.
# Experiments:
# Enterococcus faecium [1] = test: Antimicrobial activity against vancomycin-resistant Enterococcus faecium CCARM 5029 after 18 hrs by broth microdilution assay in presence of 150 mM NaCl; format: functional; settings: CCARM 5029, 18 h
# Method in brief: (§1)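 Same broth microdilution, but the medium was Mueller-Hinton broth supplemented with 150 mM NaCl. Inoculum 2 x 10^5 CFU/ml final. Peptide twofold series in 0.01% acetic acid (stocks 640 to 10 µg/ml). After 18 h at 37°C, MIC read as the lowest concentration with no visible growth.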
# Staphylococcus aureus [2] = test: Antimicrobial activity against methicillin-resistant Staphylococcus aureus CCARM 3695 treated with supernatant containing 2 mg drug incubated for 10 mins with PBS containing 50 % normal human serum centrifuged for 3 hrs by radial diffusion assay; format: functional, organism-based
# Method in brief: (§2)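 2 mg peptide incubated 10 min at 37°C in 2 ml PBS, either serum-free or with 50% heat-treated normal human serum. Spun 3 h at 295,000 x g, 4°C. Then 5 µl of supernatant tested by radial diffusion against mid-log MRSA (4 x 10^6 CFU/ml underlay, 3 h at 37°C, overlay, overnight); clear zones measured.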
# Staphylococcus aureus [3] = test: Antimicrobial activity against methicillin-resistant Staphylococcus aureus CCARM 3695 treated with sample containing 200 ug/ml drug incubated with PBS containing 50% normal human serum for 10 mins measured after 3 hrs by radial diffusion assay; format: functional, organism-based
# Method in brief: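 Normal human serum from three donors, heat-treated 30 min at 56°C. Peptide at 25–200 µg/ml in PBS with 50% serum, held 10 min at 37°C; 5 µl placed in 3-mm wells. Underlay: 1% agarose, 9 mM phosphate, 1 mM citrate, 0.3 mg/ml TSB, pH 7.4, with 4 x 10^6 CFU/ml mid-log MRSA. After 3 h at 37°C, overlaid (1% agarose, 6% TSB), incubated overnight. Clear zones in units (1 mm = 10 units); triplicate means.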
# Staphylococcus aureus [4] = test: Antimicrobial activity against methicillin-resistant Staphylococcus aureus CCARM 3695 after 18 hrs by broth microdilution assay; format: functional; settings: CCARM 3695, 18 h
# Method in brief: (§3)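 Broth microdilution (modified CLSI). Overnight stationary-phase Mueller-Hinton broth cultures diluted to 2 x 10^5 CFU/ml final. Peptide serially twofold diluted in 0.01% acetic acid (stock series 640 down to 10 µg/ml); 11 µl added to 100 µl of bacteria. After 18 h at 37°C, MIC taken as the lowest concentration preventing visible turbidity.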
# Staphylococcus aureus [5] = test: Antimicrobial activity against methicillin-resistant Staphylococcus aureus CCARM 3695 after 18 hrs by broth microdilution assay in presence of 150 mM NaCl; format: functional; settings: CCARM 3695, 18 h; method in brief: as §1
# Listeria monocytogenes [6] = test: Antimicrobial activity against Listeria monocytogenes ATCC 19111 after 18 hrs by broth microdilution assay; format: functional; settings: ATCC 19111, 18 h
# Method in brief: (§4)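 Bacteria were grown overnight to stationary phase in Mueller-Hinton broth at 37°C and diluted to 2 x 10^5 CFU/ml. Line 3 used MHB plus 150 mM NaCl. Peptide stock (640 µg/ml in 0.01% acetic acid) was twofold serially diluted to 10 µg/ml, and 11 µl was added per 100 µl of cells. Turbidity was read after 18 h at 37°C; MIC was the minimum concentration visibly inhibiting growth.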
# Listeria monocytogenes [7] = test: Antimicrobial activity against Listeria monocytogenes ATCC 19111 after 18 hrs by broth microdilution assay in presence of 150 mM NaCl; format: functional; settings: ATCC 19111, 18 h; method in brief: as §4
# Enterococcus faecium [8] = test: Antimicrobial activity against vancomycin-resistant Enterococcus faecium CCARM 5029 after 18 hrs by broth microdilution assay; format: functional; settings: CCARM 5029, 18 h; method in brief: as §3
# Staphylococcus aureus [9] = test: Antimicrobial activity against methicillin-resistant Staphylococcus aureus CCARM 3695 treated with supernatant containing 2 mg drug incubated for 10 mins with PBS centrifuged for 3 hrs by radial diffusion assay; format: functional, organism-based; method in brief: as §2
# Listeria monocytogenes [10] = test: Antibacterial activity against Listeria monocytogenes ATCC 19111 in assay tube containing mixture of erythrocyte/Listeria monocytogenes cells assessed as logarithmic reduction in CFU after 30 mins; format: functional
# Method in brief: (§5)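 Washed mid-log L. monocytogenes (final 1 x 10^5 CFU/ml) was mixed with human blood cells (final 5 x 10^8 cells/ml) and peptide (final 40 µg/ml) in PBS at 37°C. A peptide-free control was included. At 10, 20 and 30 min, aliquots were plated on TSA and colonies counted after overnight growth. Blood cells were counted by hemocytometer under light microscopy.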
# [11] = Toxicity against human erythrocytes in assay tube containing mixture of erythrocytes/Listeria monocytogenes cells at 40 ug/ml after 30 mins; format: cell-based; settings: erythrocyte, 0.5 h; method in brief: as §5
Compound,MIC (Enterococcus faecium [1]) [µg/mL],Activity (Staphylococcus aureus [2]),Activity (Staphylococcus aureus [3]),MIC (Staphylococcus aureus [4]) [µg/mL],MIC (Staphylococcus aureus [5]) [µg/mL],MIC (Listeria monocytogenes [6]) [µg/mL],MIC (Listeria monocytogenes [7]) [µg/mL],MIC (Enterococcus faecium [8]) [µg/mL],Activity (Staphylococcus aureus [9]),Activity (Listeria monocytogenes [10]),Activity [11]
CC(C)C[C@H](NC(=O)CNC(=O)[C@H](Cc1cnc[nH]1)NC(=O)[C@H](Cc1cnc[nH]1)NC(=O)[C@H](CC(C)C)NC(=O)[C@H](CC(C)C)NC(=O)[C@H](C)NC(=O)[C@H](CC(N)=O)NC(=O)[C@H](CC(C)C)NC(=O)[C@H](Cc1c[nH]c2ccccc12)NC(=O)[C@@H](N)CCCCN)C(=O)N[C@@H](CC(N)=O)C(=O)N[C@@H](CSSC[C@H](NC(=O)[C@H](CC(N)=O)NC(=O)[C@H](CC(C)C)NC(=O)CNC(=O)[C@H](Cc1cnc[nH]1)NC(=O)[C@H](Cc1cnc[nH]1)NC(=O)[C@H](CC(C)C)NC(=O)[C@H](CC(C)C)NC(=O)[C@H](C)NC(=O)[C@H](CC(N)=O)NC(=O)[C@H](CC(C)C)NC(=O)[C@H](Cc1c[nH]c2ccccc12)NC(=O)[C@@H](N)CCCCN)C(=O)N[C@@H](C)C(=O)N[C@@H](CCCCN)C(=O)NCC(=O)N[C@H](C(=O)N[C@@H](CC(C)C)C(=O)N[C@@H](C)C(=O)O)C(C)C)C(=O)N[C@@H](C)C(=O)N[C@@H](CCCCN)C(=O)NCC(=O)N[C@H](C(=O)N[C@@H](CC(C)C)C(=O)N[C@@H](C)C(=O)O)C(C)C (I: H-KWLNALLHHGLNCAKGVLA-OH / II: H-KWLNALLHHGLNCAKGVLA-OH; disulfide I:13-II:13),4,inactive,inactive,4,8,4,8,4,,,
CC(C)C[C@H](NC(=O)CNC(=O)[C@H](Cc1cnc[nH]1)NC(=O)[C@H](Cc1cnc[nH]1)NC(=O)[C@H](CC(C)C)NC(=O)[C@H](CC(C)C)NC(=O)[C@H](C)N)C(=O)N[C@@H](CC(N)=O)C(=O)N[C@@H](CSSC[C@H](NC(=O)[C@H](CC(N)=O)NC(=O)[C@H](CC(C)C)NC(=O)CNC(=O)[C@H](Cc1cnc[nH]1)NC(=O)[C@H](Cc1cnc[nH]1)NC(=O)[C@H](CC(C)C)NC(=O)[C@H](CC(C)C)NC(=O)[C@H](C)NC(=O)[C@H](CC(N)=O)NC(=O)[C@H](CC(C)C)NC(=O)[C@@H](N)Cc1c[nH]c2ccccc12)C(=O)N[C@@H](C)C(=O)N[C@@H](CCCCN)C(=O)NCC(=O)N[C@H](C(=O)N[C@@H](CC(C)C)C(=O)N[C@@H](C)C(=O)O)C(C)C)C(=O)N[C@@H](C)C(=O)N[C@@H](CCCCN)C(=O)NCC(=O)N[C@H](C(=O)N[C@@H](CC(C)C)C(=O)N[C@@H](C)C(=O)O)C(C)C [HALOCIDIN] (I: H-WLNALLHHGLNCAKGVLA-OH / II: H-ALLHHGLNCAKGVLA-OH; disulfide I:12-II:9),> 64,Active,,16,32,64,> 64,64,Active,,
CC[C@H](C)[C@H](NC(=O)CN)C(=O)NCC(=O)N[C@@H](C)C(=O)N[C@H](C(=O)N[C@@H](CC(C)C)C(=O)N[C@@H](CCCCN)C(=O)N[C@H](C(=O)N[C@@H](CC(C)C)C(=O)N[C@H](C(=O)N[C@H](C(=O)NCC(=O)N[C@@H](CC(C)C)C(=O)N1CCC[C@H]1C(=O)N[C@@H](C)C(=O)N[C@@H](CC(C)C)C(=O)N[C@H](C(=O)N[C@@H](CO)C(=O)N[C@@H](Cc1c[nH]c2ccccc12)C(=O)N[C@H](C(=O)N[C@@H](CCCCN)C(=O)N[C@@H](CCCNC(=N)N)C(=O)N[C@@H](CCCCN)C(=O)N[C@@H](CCCNC(=N)N)C(=O)N[C@@H](CCC(N)=O)C(=O)N[C@@H](CCC(N)=O)C(N)=O)[C@@H](C)CC)[C@@H](C)CC)[C@@H](C)O)[C@@H](C)O)C(C)C)C(C)C [MELITTIN],,,,,,,,,,Active,Toxic
H-RRWVRRVRRVWRRVVRVVRRWVRR-OH,,,,,,,,,,Active,Toxic
